# Assay results taken from ChEMBL document CHEMBL4017505 (J Med Chem, 2017).
# The source made the active and inactive calls. The rule behind the calls is not given here.
# Tests used:
# [1] = target: Kappa-type opioid receptor (Homo sapiens) (UniProt P41145); test: Agonist activity at human kappa opioid receptor expressed in CHO cell membranes after 60 mins by [35S]GTPgammaS binding assay relative to U69,593; assay type: functional
# How it was run: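 Membranes (8–15 μg) from CHO cells stably expressing human KOP, in 20 mM HEPES, 10 mM MgCl2, 100 mM NaCl, pH 7.4. Incubated with 0.05 nM [35S]GTPγS, 10 μM GDP and graded compound for 60 min at 25 °C. Nonspecific binding with 10 μM GTPγS; basal binding without ligand. Filtered and counted. Efficacy given as % stimulation relative to U69,593. Duplicates, ≥3 experiments.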
# Mus musculus [2] = test: Antinociceptive activity in sc dosed CD-1 mouse assessed as inhibition of acetic acid-induced writhing treated 30 mins prior to test followed by acetic acid challenge measured for 10 mins starting 5 mins post acetic acid challenge; assay type: functional
# How it was run: (§1)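 Male CD1 mice (30–35 g, 6–8 weeks) given compound or saline sc at 10 μL/g. […] ED50 by Litchfield–Wilcoxon from dose–response. Doses expressed as salts; ≥5 mice per group, each used once.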
# Mus musculus [3] = test: Antinociceptive activity in CD-1 mouse assessed as inhibition of acetic acid-induced writhing at […], sc treated 30 mins prior to test followed by acetic acid challenge measured for 10 mins starting 5 mins post acetic acid challenge in presence of KOP receptor antagonist nor-BNI; assay type: functional, organism-based
# Mus musculus [4] = test: Toxicity in CD-1 mouse assessed as motor impairment at 5 mg/kg, sc treated 30 mins prior to test by rotarod test; assay type: organism-based; conditions: in vivo, 0.5 h
# Mus musculus [5] = test: Antinociceptive activity in CD-1 mouse assessed as inhibition of acetic acid-induced writhing at 5 mg/kg, sc treated 30 mins prior to test followed by acetic acid challenge measured for 10 mins starting 5 mins post acetic acid challenge in presence of KOP receptor antagonist nor-BNI; assay type: functional, organism-based
# How it was run: (§2)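 Writhing test in male CD1 mice: nor-BNI 20 mg/kg sc given 24 h before sc test compound. Acetic acid 0.6% ip at 25 min after compound; writhes counted for 10 min. Inhibition calculated as % reduction against saline controls. ≥5 mice per group.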
# Mus musculus [6] = test: Toxicity in CD-1 mouse assessed as motor impairment at 10 to 20 mg/kg, sc treated 30 mins prior to test by rotarod test; assay type: organism-based; conditions: in vivo, 0.5 h
# Mus musculus [7] = test: Antinociceptive activity in CD-1 mouse assessed as inhibition of acetic acid-induced writhing at 1 mg/kg, sc treated 30 mins prior to test followed by acetic acid challenge measured for 10 mins starting 5 mins post acetic acid challenge in presence of KOP receptor antagonist nor-BNI; assay type: functional, organism-based; how it was run: as §2
# Mus musculus [8] = test: Toxicity in CD-1 mouse assessed as motor impairment at […], sc treated 30 mins prior to test by rotarod test; assay type: organism-based; conditions: in vivo, 0.5 h
# Mus musculus [9] = test: Toxicity in CD-1 mouse assessed as motor impairment at 5 to 10 mg/kg, sc treated 30 mins prior to test by rotarod test; assay type: organism-based; conditions: in vivo, 0.5 h
# Mus musculus [10] = test: Toxicity in CD-1 mouse assessed as motor impairment at 15 mg/kg, sc treated 30 mins prior to test by rotarod test; assay type: organism-based; conditions: in vivo, 0.5 h
# Mus musculus [11] = test: Toxicity in CD-1 mouse assessed as motor impairment at 7.5 mg/kg, sc treated 30 mins prior to test by rotarod test; assay type: organism-based; conditions: in vivo, 0.5 h
# Mus musculus [12] = test: In vivo antagonist activity at kappa opioid receptor in CD-1 mouse assessed as reversal of U50,488-induced inhibition of acetic acid-mediated writhing at 10 mg/kg, sc treated 15 mins prior to U50,488 measured for 10 mins starting 5 mins post acetic acid challenge; assay type: functional, organism-based
# How it was run: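 Male CD1 mice received test compound 10 mg/kg sc, then U50,488 2 mg/kg sc 15 min later. Acetic acid 0.6% ip given 25 min after U50,488 dosing; writhes counted for 10 min. Compared with saline controls. ≥5 mice per group, sc volume 10 μL/g.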
# Mus musculus [13] = test: Antinociceptive activity in CD-1 mouse assessed as inhibition of acetic acid-induced writhing at 10 mg/kg, sc treated 30 mins prior to test followed by acetic acid challenge measured for 10 mins starting 5 mins post acetic acid challenge; assay type: functional, organism-based; how it was run: as §1
# [14] = target: Kappa-type opioid receptor (Homo sapiens) (UniProt P41145)
# Chain of Kappa-type opioid receptor (Homo sapiens) (P41145 whole entry): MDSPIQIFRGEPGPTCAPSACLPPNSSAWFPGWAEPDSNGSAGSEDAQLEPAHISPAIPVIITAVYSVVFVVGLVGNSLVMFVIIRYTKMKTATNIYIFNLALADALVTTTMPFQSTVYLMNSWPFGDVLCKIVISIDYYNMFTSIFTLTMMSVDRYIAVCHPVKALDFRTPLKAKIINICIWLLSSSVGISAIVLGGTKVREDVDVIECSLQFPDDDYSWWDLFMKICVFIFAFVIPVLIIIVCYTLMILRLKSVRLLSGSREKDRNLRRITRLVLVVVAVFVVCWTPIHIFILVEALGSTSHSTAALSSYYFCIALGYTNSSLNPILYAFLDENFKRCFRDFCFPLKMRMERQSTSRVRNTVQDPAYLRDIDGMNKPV
smiles,measurement,setting,value
Oc1cccc(CCN(CCc2cccc(O)c2)CC2CCCCC2)c1,Efficacy,[1],91.1%
same,inhibition,Mus musculus [2],Dose-dependent effect
Cl.Oc1cccc(CCN(CCc2ccccc2)CC2CCCCC2)c1,inhibition,Mus musculus [2],Dose-dependent effect
same,inhibition,Mus musculus [3],inactive
same,Activity,Mus musculus [4],Non-Toxic
Oc1cccc(CCN(CCc2cccc(O)c2F)CC2CCC2)c1,inhibition,Mus musculus [2],Dose-dependent effect
Oc1cccc(CCN(CCc2cccc(O)c2)CC2CCC2)c1,inhibition,Mus musculus [2],Dose-dependent effect
CC(C)CCN(CCc1ccccc1)CCc1cccc(O)c1,inhibition,Mus musculus [2],Dose-dependent effect
Oc1cccc(CCN(CCc2ccccc2)Cc2ccccc2)c1,Efficacy,[1],79.5%
same,inhibition,Mus musculus [2],Dose-dependent effect
Oc1cccc(CCN(CCc2ccccc2)CC2CC2)c1,inhibition,Mus musculus [2],Dose-dependent effect
same,inhibition,Mus musculus [5],inactive
same,Activity,Mus musculus [6],Non-Toxic
Cl.Oc1cccc(CCN(CCc2ccccc2)CC2CCCC2)c1,Efficacy,[1],82.8%
same,inhibition,Mus musculus [2],Dose-dependent effect
same,inhibition,Mus musculus [7],inactive
same,Activity,Mus musculus [8],Non-Toxic
Oc1cccc(CCN(CCc2ccccc2)CC2CCC2)c1,Activity,Mus musculus [9],Non-Toxic
Oc1cccc(CCN(CCc2cccc(O)c2)CC2CCCC2)c1,Efficacy,[1],80.4%
same,inhibition,Mus musculus [2],Dose-dependent effect
Cl.Oc1cccc(CCN(CCc2ccccc2)CC2CCC2)c1F,Efficacy,[1],66.1%
same,inhibition,Mus musculus [2],Dose-dependent effect
same,Activity,Mus musculus [10],Non-Toxic
C=CCN(CCc1ccc(O)cc1)CCc1cccc(O)c1,Efficacy,[1],29.8%
Oc1cccc(CCN(CCc2cccc(O)c2)CC2CC2)c1,inhibition,Mus musculus [2],Dose-dependent effect
CC(C)CCN(CCc1cccc(O)c1)CCc1cccc(O)c1,inhibition,Mus musculus [2],Dose-dependent effect
Oc1ccc(CCN(CCc2cccc(O)c2)CC2CCC2)cc1,inhibition,Mus musculus [2],Dose-dependent effect
Oc1ccc(CCN(CCc2cccc(O)c2)CC2CCCCC2)cc1,Efficacy,[1],84.3%
same,inhibition,Mus musculus [2],Dose-dependent effect
c1ccc(CCN(CCc2ccccc2)CC2CCC2)cc1,Efficacy,[1],91.9%
Cl.Oc1cccc(CCN(CCc2ccccc2)CC2CCCCC2)c1F,Efficacy,[1],88.9%
same,inhibition,Mus musculus [2],Dose-dependent effect
same,Activity,Mus musculus [11],Non-Toxic
Oc1ccc(CCN(CCc2cccc(O)c2)CC2CC2)cc1,inhibition,Mus musculus [12],Active
same,inhibition,Mus musculus [13],inactive
same,Ke,[14],24.3 nM
Oc1ccc(CCN(CCc2cccc(O)c2F)CC2CCC2)cc1,inhibition,Mus musculus [2],Dose-dependent effect
